Active and inactive are the calls of the source. The calls are words filed in the database; no cut-off is given here.
Legend:
[1] = Therapeutic index, ratio of IC50 for mice (Mus musculus) spleen lymphocytes to IC50 for chloroquine-resistant Plasmodium falciparum Dd2; format: tissue-based; conditions: read-out: Ratio IC50
Plasmodium falciparum [2] = assay: Ratio of compound IC50 to chloroquine IC50 for chloroquine-sensitive Plasmodium falciparum D6; format: functional
Plasmodium falciparum [3] = assay: Ratio of compound IC50 to chloroquine IC50 for chloroquine-resistant Plasmodium falciparum Dd2; format: functional
Plasmodium falciparum [4] = assay: Ratio of compound IC50 to chloroquine IC50 for chloroquine-resistant Plasmodium falciparum 7G8; format: functional
Plasmodium berghei [5] = assay: Antiplasmodial activity against Plasmodium berghei infected in NMRI mice (Mus musculus) assessed as survival rate at 30 mg/kg, perorally administered as single dose; format: functional; conditions: route oral
Procedure, shortened: (§1)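 P. berghei blood diluted in saline to 10^8 parasitized erythrocytes/mL; 0.2 mL given i.v. to groups of 3 female NMRI mice (controls 5). Compounds dosed at 10 ml/kg either once on day 1 (oral gavage or subcutaneous) or orally at 4, 24, 48, 72 h post-infection. Parasitemia read by FACS on 100,000 RBCs from tail blood on day 3 (single dose) or day 4 (quadruple dose). Activity = % reduction versus control mean. Survival monitored to 30 days.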

Plasmodium falciparum [6] = assay: Antiplasmodial activity against chloroquine-resistant Plasmodium falciparum Dd2 early trophozoites infected in NMRI mice (Mus musculus) RBC assessed as inhibition of hemozoin formation at 100 nM after 24 hrs by microscopic analysis; format: functional, organism-based
Procedure, shortened: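 D6 and Dd2 cultures synchronized to ring stage with 5% sorbitol, suspended at 1% hematocrit and exposed to drug (from 1 mM stock) for 24 h at 37 °C under 5% O2/5% CO2/90% N2. Giemsa-stained smears examined by microscopy for hemozoin, parasitemia and parasite morphology.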

[7] = Drug level in NMRI mice (Mus musculus) erythrocytes infected with chloroquine-sensitive Plasmodium falciparum D6 after 1 hr; format: ADME, cell-based; conditions: erythrocyte
Procedure, shortened: (§2)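 Sorbitol-synchronized mature trophozoites (about 10% parasitemia) in 5 mL complete medium, drug at about 5 µM initial medium concentration. Medium sampled over time and analyzed by C18 HPLC. NH4Cl (10 mM) added 10 min before sampling to release accumulated drug; uptake is the difference from the 1 h level. DV concentration assumes 6 × 10^7 PRBCs and a 4 fL DV. Accumulation ratio is DV/medium concentration.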

[8] = Drug level in erythrocytes infected with chloroquine-resistant Plasmodium falciparum Dd2 after 1 hr; conditions: erythrocyte
Plasmodium falciparum [9] = assay: Antiplasmodial activity against chloroquine-sensitive Plasmodium falciparum D6 early trophozoites infected in NMRI mice (Mus musculus) RBC assessed as inhibition of hemozoin formation at 100 nM after 24 hrs by microscopic analysis; format: functional, organism-based
Procedure, shortened: (§3)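 Ring-stage D6 parasites synchronized with 5% sorbitol, suspended at 1% hematocrit and drug added from 1 mM stock. Incubated 24 h at 37 °C under 5% O2/5% CO2/90% N2 alongside a no-drug control. Giemsa-stained smears were used for parasitemia and for microscopic examination of hemozoin and parasite morphology.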

Plasmodium falciparum [10] = assay: Antiplasmodial activity against synchronized chloroquine-resistant Plasmodium falciparum Dd2 infected in NMRI mice (Mus musculus) RBC assessed as inhibition of hemozoin formation at 1000 nM after 24 hrs by colorimetric analysis; format: functional, organism-based
Procedure, shortened: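 Sorbitol-synchronized D6 and Dd2 cultures at 1% hematocrit were drug-treated for 24 h at 37 °C. Parasites were freed by freeze-thaw and saponin/Triton lysis buffer (37 °C, 30 min). Hemozoin was pelleted at 215,000 g, washed with acetone and PBS, then dissolved in 0.2 N NaOH. Heme was quantified by A400 (ε 91,000 cm-1M-1) per parasitized erythrocyte. Baseline was taken from 0 h culture.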

Plasmodium berghei [11] = assay: Antiplasmodial activity against Plasmodium berghei infected in NMRI mice (Mus musculus) assessed as survival rate at 30 mg/kg, perorally administered as 4 consecutive doses measured post last dose; format: functional; conditions: route oral; procedure, shortened: as §1
Plasmodium falciparum [12] = assay: Antiplasmodial activity against synchronized chloroquine-sensitive Plasmodium falciparum D6 infected in NMRI mice (Mus musculus) RBC assessed as inhibition of hemozoin formation at 1000 nM after 24 hrs by colorimetric analysis; format: functional, organism-based
Procedure, shortened: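 D6 cultures synchronized with sorbitol, held at 1% hematocrit, drug-treated 24 h at 37 °C. Parasites freeze-thawed, then lysed 30 min at 37 °C in saponin/Triton X-100 buffer. Hemozoin pelleted at 215,000 g, washed with acetone and PBS, dissolved 2 h in 0.2 N NaOH. Heme read at A400 (ε 91,000 cm-1M-1) and expressed per parasitized erythrocyte. A 0 h culture gave the baseline.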

Plasmodium berghei [13] = assay: Antiplasmodial activity against Plasmodium berghei infected in NMRI mice (Mus musculus) assessed as survival rate at 30 mg/kg, subcutaneously administered as single dose; format: functional; conditions: route subcutaneous; procedure, shortened: as §1
Plasmodium berghei [14] = assay: Antiplasmodial activity against Plasmodium berghei infected in NMRI mice (Mus musculus) assessed as parasitaemia level at 30 mg/kg, perorally administered as 4 consecutive doses measured after 3 days post last dose relative to control; format: functional; conditions: route oral; procedure, shortened: as §1
Plasmodium berghei [15] = assay: Antiplasmodial activity against Plasmodium berghei infected in NMRI mice (Mus musculus) assessed as parasitaemia level at 30 mg/kg, subcutaneously after 3 days relative to control; format: functional; conditions: route subcutaneous; procedure, shortened: as §1
Heme = assay: Binding affinity to heme after 4 hrs by equilibrium binding assay
Procedure, shortened: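 Heme stock in NaOH, diluted to 5 µM in 100 mM phosphate buffer pH 5.7 and equilibrated 4 h. Optical titration by successive addition of compound, with pH held within ±0.05. Apparent dissociation constants from nonlinear least-squares fitting, assuming 2:1 heme:drug stoichiometry.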

Plasmodium berghei [16] = assay: Antiplasmodial activity against Plasmodium berghei infected in NMRI mice (Mus musculus) assessed as parasitaemia level at 30 mg/kg, perorally administered as single dose measured after 3 days relative to control; format: functional; conditions: route oral; procedure, shortened: as §1
[17] = Inhibition of beta-hematin formation after 24 hrs; format: functional
Procedure, shortened: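 40 µM heme in 0.67 M sodium acetate pH 4.8 with 0.0005 g/L Tween20, compound at 0–1000 µM. Incubated 24 h at 37 °C in the dark, then read at 415/630 nm. IC50 taken as (Dmax − Dinitial)/2. Duplicate assays, run twice.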

Plasmodium falciparum [18] = assay: Inhibition of hemozoin formation in early trophozoites of chloroquine-sensitive Plasmodium falciparum D6 infected in RBC assessed as enlarged digestive vacuole at 100 nM after 24 hrs by microscopic analysis; format: functional, organism-based; procedure, shortened: as §3
[19] = Drug level in chloroquine-sensitive Plasmodium falciparum D6 digestive vacuole assessed as ratio of drug level in vacuole to medium at 5 uM after 1 hr; format: ADME; conditions: plasmodium falciparum d6, 1 h; procedure, shortened: as §2
[20] = Drug level in chloroquine-sensitive Plasmodium falciparum D6 digestive vacuole after 1 hr; format: ADME; conditions: plasmodium falciparum d6, 1 h; procedure, shortened: as §2
[21] = Drug level in chloroquine-sensitive Plasmodium falciparum Dd2 digestive vacuole assessed as ratio of drug level in vacuole to medium at 5 uM after 1 hr; format: ADME; conditions: plasmodium falciparum dd2, 1 h, in the assay text read “chloroquine-resistant” for “chloroquine-sensitive”; procedure, shortened: as §2
Plasmodium berghei [22] = assay: Antiplasmodial activity against Plasmodium berghei infected in NMRI mice (Mus musculus) assessed as survival rate at 44 mg/kg, perorally administered as 4 consecutive doses measured post last dose; format: functional; conditions: route oral; procedure, shortened: as §1
Plasmodium berghei [23] = assay: Antiplasmodial activity against Plasmodium berghei infected in NMRI mice (Mus musculus) assessed as parasitaemia level at 44 mg/kg, perorally administered as 4 consecutive doses measured after 4 days post last dose relative to control; format: functional; conditions: route oral
[24] = Solubility of the compound; format: physicochemical

| Structure (SMILES) | selectivity ratio [1] | Ratio IC50 (Plasmodium falciparum [2]) | Ratio IC50 (Plasmodium falciparum [3]) | Ratio IC50 (Plasmodium falciparum [4]) | Kd (Heme) [µM] | IC50 [17] [µM] | further results |
| --- | --- | --- | --- | --- | --- | --- | --- |
| Clc1ccc2c(NCCN3CCCN(C4c5ccccc5-c5ccccc54)CC3)ccnc2c1 | 260 | 9.2 | 9.6 | 41 | – | – | – |
| CCN(CC)CCCC(C)Nc1ccnc2cc(Cl)ccc12 (stereo unspecified) [CHLOROQUINE] | – | – | – | – | – | – | Survival (Plasmodium berghei [5]): 9 days; inhibition (Plasmodium falciparum [6]): inactive; Drug uptake [7]: 0.7 ×10⁻⁸ mol; Drug uptake [8]: 0.5 ×10⁻⁸ mol; inhibition (Plasmodium falciparum [9]): inactive; inhibition (Plasmodium falciparum [10]): Active; Survival (Plasmodium berghei [11]): 23 days; inhibition (Plasmodium falciparum [12]): Active; Survival (Plasmodium berghei [13]): 10 days |
| Clc1ccc2c(NCCN3CCN(C(c4ccccc4)c4ccccc4)CC3)ccnc2c1 | 528 | 1 | 3.6 | 4.3 | 3.3 | 2.5 | Survival (Plasmodium berghei [5]): 8 days; Activity (Plasmodium berghei [14]): >99.9%; Activity (Plasmodium berghei [15]): <40%; Activity (Plasmodium berghei [16]): >99.9%; Survival (Plasmodium berghei [11]): 16 days; Survival (Plasmodium berghei [13]): 3 days |
| Clc1ccc(C(c2ccccc2)N2CCN(CCNc3ccnc4cc(Cl)ccc34)CC2)cc1 (stereo unspecified) | 700 | 2.6 | 2 | 10 | – | – | – |
| Clc1ccc2c(NCCCN3CCN(CC(c4ccccc4)c4ccccc4)CC3)ccnc2c1 | 6970 | 0.5 | 3.3 | 3.4 | – | – | – |
| CN(CCCNc1ccnc2cc(Cl)ccc12)CCCN1c2ccccc2CCc2ccccc21 | 132 | 2.9 | 5.3 | 4 | 8.6 | 9 | Survival (Plasmodium berghei [5]): 3 days; Activity (Plasmodium berghei [14]): 96%; inhibition (Plasmodium falciparum [18]): Active; Activity (Plasmodium berghei [15]): 92%; Drug uptake [7]: 1.6 ×10⁻⁸ mol; Ratio [19]: 32000; Drug uptake [8]: 1.8 ×10⁻⁸ mol; Drug uptake [20]: 65000 µM; Activity (Plasmodium berghei [16]): <40%; inhibition (Plasmodium falciparum [9]): inactive; Survival (Plasmodium berghei [11]): 8 days; Survival (Plasmodium berghei [13]): 7 days; Ratio [21]: 38000 |
| OCCN1CCN(C(c2ccccc2)c2ccccc2)CC1 | > 50 | >2500 | >2500 | >2500 | – | – | – |
| CN(CCCN1c2ccccc2CCc2ccccc21)CCNc1ccnc2cc(Cl)ccc12 | 269 | 3.6 | 5.2 | 21 | 7.3 | 10 | – |
| Clc1ccc2c(NCCN3CCC(NC(c4ccccn4)c4ccccn4)CC3)ccnc2c1 | 7310 | 1.1 | 3.9 | 7.4 | 1 | 2 | Survival (Plasmodium berghei [22]): >30 days; Activity (Plasmodium berghei [23]): >99.9% |
| Clc1ccc2c(NCCCN3CCCN(C4c5ccccc5-c5ccccc54)CC3)ccnc2c1 | 167 | 21 | 15 | 56 | – | – | – |
| Clc1ccc2c(NCCCCN3CCN(C(c4ccccc4)c4ccccc4)CC3)ccnc2c1 | 846 | 1.3 | 1.3 | 7.2 | – | – | – |
| Clc1ccc2c(NCCCN3CCN(C(c4ccccc4)c4ccccc4)CC3)ccnc2c1 | 423 | 1.9 | 2.6 | 11 | 3 | 3.5 | – |
| Clc1ccc(C(c2ccccc2)N2CCN(CCCNc3ccnc4cc(Cl)ccc34)CC2)cc1 (stereo unspecified) | 229 | 3.2 | 3.5 | 12 | – | – | – |
| Fc1ccc(C(c2ccc(F)cc2)N2CCN(CCCNc3ccnc4cc(Cl)ccc34)CC2)cc1 | 1710 | 2 | 2.4 | 34 | – | – | – |
| Clc1ccc(C(c2ccccc2)N2CCCN(CCCNc3ccnc4cc(Cl)ccc34)CC2)cc1 (stereo unspecified) | 158 | 6.6 | 5.7 | 22 | – | – | – |
| Clc1ccc2c(NCCCN3CCNCC3)ccnc2c1 | 3380 | 4.3 | 6.8 | – | – | – | – |
| Clc1ccc2c(NCCCN3CCN(C(c4ccccc4)(c4ccccc4)c4ccccc4)CC3)ccnc2c1 | 13600 | 2 | 4.2 | 10 | 5.4 | – | Survival (Plasmodium berghei [5]): 7 days; solubility [24]: Insoluble; Activity (Plasmodium berghei [14]): >99.9%; Activity (Plasmodium berghei [15]): <40%; Activity (Plasmodium berghei [16]): 99.7%; Survival (Plasmodium berghei [11]): 20 days; Survival (Plasmodium berghei [13]): 3 days |
| Clc1ccc2c(NCCCN3CCCN(C(c4ccccc4)c4ccccc4)CC3)ccnc2c1 | 171 | 4.8 | 4.1 | 15 | – | – | – |
| Clc1ccc2c(NCCCN3CCN(C4C5CC6CC(C5)CC4C6)CC3)ccnc2c1 (stereo unspecified) | 69400 | 0.8 | 1.8 | 10 | 2.5 | 14 | – |

Source: ChEMBL document CHEMBL1250478 (J Med Chem, 2010)
